A word on the IC50: it is the point on the concentration scale where inhibition reaches its midpoint. One may read the ED50 as the dose that gives a 50% effect, or the effect in half of the subjects. By inhibition in vivo is commonly meant the drop in the measured response relative to a control, in per cent.

Data set [1] addresses T1, Prostaglandin G/H synthase 1 (Ovis aries, UniProt P05979).
T1 sequence (P05979 whole entry): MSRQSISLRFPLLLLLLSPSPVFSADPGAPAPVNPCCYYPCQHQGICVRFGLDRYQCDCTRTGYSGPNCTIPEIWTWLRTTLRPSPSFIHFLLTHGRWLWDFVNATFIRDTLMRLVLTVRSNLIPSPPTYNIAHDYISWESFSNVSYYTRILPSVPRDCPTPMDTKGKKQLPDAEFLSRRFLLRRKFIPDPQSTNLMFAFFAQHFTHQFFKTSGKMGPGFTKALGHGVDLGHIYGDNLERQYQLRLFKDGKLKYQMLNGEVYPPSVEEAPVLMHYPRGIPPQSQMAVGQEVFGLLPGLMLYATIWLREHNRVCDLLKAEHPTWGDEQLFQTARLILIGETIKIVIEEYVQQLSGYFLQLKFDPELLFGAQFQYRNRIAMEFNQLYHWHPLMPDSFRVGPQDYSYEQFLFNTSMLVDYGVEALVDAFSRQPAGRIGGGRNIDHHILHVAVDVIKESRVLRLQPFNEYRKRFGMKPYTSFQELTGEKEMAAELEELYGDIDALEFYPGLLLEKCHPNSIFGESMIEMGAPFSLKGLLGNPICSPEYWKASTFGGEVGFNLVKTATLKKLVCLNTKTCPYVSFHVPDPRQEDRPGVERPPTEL
The experiment in a line: Inhibition of ovine COX1 after 2 mins by EIA.

In data set [2] the target is T2, Prostaglandin G/H synthase 2 (Homo sapiens, UniProt P35354).
T2 sequence (P35354 whole entry): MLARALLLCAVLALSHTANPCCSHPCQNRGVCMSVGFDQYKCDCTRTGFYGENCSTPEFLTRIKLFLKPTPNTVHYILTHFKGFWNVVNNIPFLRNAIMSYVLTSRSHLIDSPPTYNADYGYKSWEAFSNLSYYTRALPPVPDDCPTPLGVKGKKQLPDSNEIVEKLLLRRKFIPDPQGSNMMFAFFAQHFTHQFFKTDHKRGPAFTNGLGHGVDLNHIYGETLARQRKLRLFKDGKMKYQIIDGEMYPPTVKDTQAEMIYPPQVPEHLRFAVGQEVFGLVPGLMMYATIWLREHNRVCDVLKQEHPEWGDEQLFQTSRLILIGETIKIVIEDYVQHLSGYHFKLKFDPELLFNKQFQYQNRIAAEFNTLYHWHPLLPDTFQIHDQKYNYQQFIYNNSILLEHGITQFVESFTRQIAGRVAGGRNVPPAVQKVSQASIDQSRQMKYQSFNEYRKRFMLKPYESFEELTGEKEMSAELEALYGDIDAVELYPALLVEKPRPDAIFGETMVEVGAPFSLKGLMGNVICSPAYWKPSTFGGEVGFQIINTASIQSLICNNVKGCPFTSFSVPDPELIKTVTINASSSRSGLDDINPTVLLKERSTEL
The data set can be described thus: Inhibition of human recombinant COX2 after 2 mins by EIA.

A short description of data set [3]: Selectivity index, ratio of IC50 for ovine COX1 to IC50 for human recombinant COX2. In short, it runs like this:
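Fluorescent screening kit with ovine COX-1 or human recombinant COX-2, heme and ADHP substrate in 0.1 M Tris-HCl pH 8.0 with 5 mM EDTA and 2 mM phenol. Compounds in DMSO tested at 0.01-100, 5 min at 37 °C. Arachidonic acid added; reaction stopped with HCl after 2 min. Resorufin read at ex 535/em 590 nm. IC50 from triplicate concentration-inhibition curves; SI = COX-1 IC50/COX-2 IC50.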

Data set [4] deals with Rattus norvegicus. The experiment in a line: Antiinflammatory activity in po dosed albino rat assessed as inhibition of carrageenan-induced paw edema administered 1 hr prior challenge measured 2 hrs post challenge. The class given is functional. In short, it runs like this:
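Male Charles Foster albino rats, 150-200 g, n = 6 per group. Compounds suspended in 0.5% methyl cellulose, given orally at 50, 100 and 200 mg/kg; reference drugs at 25, 50 and 100 mg/kg. 1 h later, 0.2 mL of 1% carrageenan in 0.9% NaCl injected into the right hind paw.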

Data set [5] concerns Rattus norvegicus. The experiment in a line: Ulcerogenic activity in po dosed albino rat at 200 mg/kg, po administered intragastrically measured after 3 hrs. The class given is toxicity, organism-based. Details: dose 200 mg/kg, route oral. As to conditions: in vivo. In short, it runs like this:
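Rats of 180-200 g, 6 per group, fasted 24 h, dosed intragastrically at 200 mg/kg. Killed 3 h later; stomachs opened along the lesser curvature. Each hemorrhagic lesion measured along its maximum length and ranked. Lesion lengths summed to give the ulcer index, reported as mean ± SEM.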

Data set [6] relates to Mus musculus. The experiment in a line: Analgesic activity in mouse assessed as inhibition of acetic acid-induced writhing at 200 mg/kg, po administered 60 mins prior challenge measured for 5 to 10 mins post acetic acid challenge relative to control. Type of data set: functional. In short, it runs like this: (§1)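 Groups of 6 mice given saline, test compound (200 mg/kg) or aspirin (100 mg/kg) orally. 60 min later, 0.6% acetic acid injected i.p. Writhes per mouse counted between 5 and 10 min after injection. Percent inhibition of writhes calculated against the saline control group.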
On the technique in general: In writhing tests, fewer writhes than in controls are read as antinociception.

For data set [7], the system named is Mus musculus. The experiment in a line: Analgesic activity in mouse assessed as inhibition of acetic acid-induced writhing at 100 mg/kg, po administered 60 mins prior challenge measured for 5 to 10 mins post acetic acid challenge relative to control. The class given is functional. In short, it runs like this:
as §1

As for `Cc1ccc(-c2nn(-c3ccccc3)cc2-c2nnc(-c3ccc(Cl)cc3)o2)cc1`, the IC50 in data set [1] was greater than 100 µM; in data set [2], 58 µM. For the same molecule, the Ratio IC50 in data set [3] is greater than 1.7.
The corresponding values for `COc1ccc(-c2nn(-c3ccccc3)cc2-c2nnc(-c3ccncc3)o2)cc1` are greater than 100 µM, 42 µM and greater than 2.4.
Take `Fc1ccc(-c2nn(-c3ccccc3)cc2-c2nnc(-c3ccc(Cl)cc3)o2)cc1`: the IC50 in data set [1] is greater than 100 µM; in data set [2], 5.5 µM. For the same molecule, the Ratio IC50 in data set [3] is greater than 18.2. Also, in the data set with Rattus norvegicus [4], the ED50 came to 182 mg/kg.
With `c1ccc(-c2nn(-c3ccccc3)cc2-c2nnc(-c3ccncc3)o2)cc1`, the IC50 is greater than 100 µM in data set [1] and 11.1 µM in data set [2]. Further, in data set [3], the Ratio IC50 was greater than 9.
With `Clc1ccc(-c2nnc(-c3cn(-c4ccccc4)nc3-c3ccc(Br)cc3)o2)cc1`, the values for the half-inhibitory concentration (IC50) in data set [1] and in data set [2] were greater than 100 µM and 50 µM, respectively. For the same molecule, in data set [3], the Ratio IC50 was greater than 2.
As for `Brc1ccc(-c2nn(-c3ccccc3)cc2-c2nnc(-c3ccccc3)o2)cc1`, the IC50 in data set [1] and in data set [2] was greater than 100 µM in each case. The Ratio IC50 in data set [3] is greater than 1.
As to `O=[N+]([O-])c1ccc(-c2nn(-c3ccccc3)cc2-c2nnc(-c3ccccc3)o2)cc1`, the IC50 was greater than 100 µM in data set [1] and 0.31 µM in data set [2]. Besides, the Ratio IC50 in data set [3] was greater than 222. Further, the ED50 in the data set with Rattus norvegicus [4] was determined as 74.3 mg/kg. The Activity result in the data set on Rattus norvegicus [5] was “Non-toxic”. The inhibition in vivo at 200 mg/kg in the data set on Mus musculus [6] turned out to be 67.3%.
Consider `Cc1ccc(-c2nn(-c3ccccc3)cc2-c2nnc(-c3ccccc3)o2)cc1`, for which the IC50 in data set [1] was greater than 100 µM; in data set [2] it was 25 µM. In addition, the Ratio IC50 in data set [3] is greater than 4.
For the molecule `Clc1ccc(-c2nnc(-c3cn(-c4ccccc4)nc3-c3ccc(Cl)cc3)o2)cc1`, the IC50 in data set [1] was greater than 100 µM; in data set [2] it was 8.7 µM. For the same molecule, the Ratio IC50 in data set [3] is greater than 11.5. Moreover, in the data set on Rattus norvegicus [4], the ED50 worked out at 199 mg/kg.
Take `c1ccc(-c2nnc(-c3cn(-c4ccccc4)nc3-c3ccccc3)o2)cc1`: the results for the IC50 in data set [1] and in data set [2] were greater than 100 µM and 1.5 µM, respectively. Moreover, the Ratio IC50 in data set [3] was greater than 67. In the data set with Rattus norvegicus [4], the ED50 is 125 mg/kg.
For `Clc1ccc(-c2nn(-c3ccccc3)cc2-c2nnc(-c3ccncc3)o2)cc1`, the values for the half-inhibitory concentration (IC50) in data set [1] and in data set [2] were greater than 100 µM and 4.4 µM, respectively. Further, the Ratio IC50 in data set [3] is greater than 23. The ED50 with Rattus norvegicus [4] came out at 167 mg/kg.
For `Clc1ccc(-c2nn(-c3ccccc3)cc2-c2nnc(-c3ccccc3)o2)cc1`, the IC50 in data set [1] was greater than 100 µM; in data set [2] it was 4.7 µM. Also, the Ratio IC50 in data set [3] was greater than 21. For the same molecule, the ED50 with Rattus norvegicus [4] stood at 171 mg/kg.
Turning to `Fc1ccc(-c2nn(-c3ccccc3)cc2-c2nnc(-c3ccccc3)o2)cc1`, the results for the IC50 in data set [1] and in data set [2] were greater than 100 µM and 6.5 µM, respectively. The Ratio IC50 in data set [3] is greater than 15.4. Moreover, the ED50 in the data set on Rattus norvegicus [4] was determined as 175 mg/kg.
On to `O=[N+]([O-])c1ccc(-c2nn(-c3ccccc3)cc2-c2nnc(-c3ccncc3)o2)cc1`, for which the IC50 was greater than 100 µM in data set [1] and 0.5 µM in data set [2]. Moreover, the Ratio IC50 in data set [3] is greater than 200. Further, the ED50 in the data set with Rattus norvegicus [4] was 72.6 mg/kg.
`CC(=O)Oc1ccccc1C(=O)O` [ASPIRIN]: the Activity entry with Rattus norvegicus [5] was “Toxic”. Moreover, the inhibition in vivo at 100 mg/kg with Mus musculus [7] is 72.2%.
`Fc1ccc(-c2nn(-c3ccccc3)cc2-c2nnc(-c3ccncc3)o2)cc1`: the concentration for half-maximal inhibition (IC50) in data set [1] is greater than 100 µM; in data set [2], 2.3 µM. In addition, the Ratio IC50 in data set [3] was greater than 43. The ED50 in the data set on Rattus norvegicus [4] amounted to 123 mg/kg.
Turning to `COc1ccc(-c2nn(-c3ccccc3)cc2-c2nnc(-c3ccccc3)o2)cc1`, the IC50 in data set [1] and in data set [2] was greater than 100 µM throughout. Also, in data set [3], the Ratio IC50 was greater than 1.
Consider `Clc1ccc(-c2nnc(-c3cn(-c4ccccc4)nc3-c3ccccc3)o2)cc1`, for which the IC50 is greater than 100 µM in data set [1] and 38 µM in data set [2]. In data set [3], the Ratio IC50 was greater than 2.6.
As for `Cc1ccc(-c2cc(C(F)(F)F)nn2-c2ccc(S(N)(=O)=O)cc2)cc1` [CELECOXIB], the 50% effective dose (ED50) in the data set on Rattus norvegicus [4] came to 81.7 mg/kg.
Turning to `COc1ccc(-c2nn(-c3ccccc3)cc2-c2nnc(-c3ccc(Cl)cc3)o2)cc1`, the figures for the IC50 in data set [1] and in data set [2] were greater than 100 µM and 67 µM, respectively. In data set [3], the Ratio IC50 was greater than 1.5.
Consider `Cc1ccc(-c2nn(-c3ccccc3)cc2-c2nnc(-c3ccncc3)o2)cc1`, for which the results for the IC50 in data set [1] and in data set [2] were greater than 100 µM and 53 µM, respectively. Also, the Ratio IC50 in data set [3] was greater than 1.9.
In the same order, the values of `Brc1ccc(-c2nn(-c3ccccc3)cc2-c2nnc(-c3ccncc3)o2)cc1` are greater than 100 µM, 39 µM and greater than 2.6.
Consider `O=C(O)Cc1ccccc1Nc1c(Cl)cccc1Cl` [DICLOFENAC], for which the ED50 in the data set on Rattus norvegicus [4] is 110 mg/kg.
In the case of `O=[N+]([O-])c1ccc(-c2nn(-c3ccccc3)cc2-c2nnc(-c3ccc(Cl)cc3)o2)cc1`, the IC50 in data set [1] was greater than 100 µM; in data set [2] it was 1.2 µM. In addition, the Ratio IC50 in data set [3] was greater than 83.3. In addition, the ED50 in the data set on Rattus norvegicus [4] is 167 mg/kg.
